Experimental data from ChEMBL document CHEMBL3102843, “Synthesis and antifungal activity of substituted 2,4,6-pyrimidinetrione carbaldehyde hydrazones” (Bioorg Med Chem, 2014).
In brackets after ≈: the same amount, converted by molar mass. Activity calls are given as the source filed them. The rule behind the calls is not given here.

Tests used:
[1] = system: Candida albicans; assay: Antifungal activity against Candida albicans ATCC 10231 after 48 to 72 hrs by broth microdilution method; format: functional
How it was run: (§1)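 Broth microdilution per NCCLS. Organisms were subcultured on Sabouraud agar. Inoculum was 5–7 colonies from YM agar in sterile water, adjusted to 0.5 McFarland at 530 nm (1–5×10⁶ cells/mL stock), held 30 min at RT, then diluted 1:50 in HEPES-buffered RPMI 1640. DMSO stocks were twofold-diluted, with final DMSO ≤1%. Plates ran 48–72 h at 35 °C, humid. MIC is the lowest concentration giving ≥80% growth reduction vs drug-free wells, scored visually. Fluconazole or amphotericin B ran as drug control.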

[2] = system: Nakaseomyces glabratus; assay: Antifungal activity against Candida glabrata ATCC 48435 after 48 to 72 hrs by broth microdilution method; format: functional; how it was run: as §1

| SMILES | MIC80 [1] | MIC80 [2] |
| --- | --- | --- |
| O=C1NC(=O)C(/C=N/c2ccncc2)C(=O)N1 | inactive | inactive |
| CN(C)c1ccc(C=C2C(=O)NC(=O)NC2=O)cc1 | 62 µg/mL (≈ 239 µM) | inactive |
| O=C1NC(=O)C(=Cc2ccoc2)C(=O)N1 | inactive | inactive |
| C/C(=N\c1ccc(O)cc1)C1C(=O)N(C)C(=O)N(C)C1=O | inactive | inactive |
| C/C(=N\NC(=O)c1ccc([N+](=O)[O-])cc1)C1C(=O)N(C)C(=O)N(C)C1=O | inactive | inactive |
| C/C(=N\NS(=O)(=O)c1ccccc1)C1C(=O)N(C)C(=O)N(C)C1=O | inactive | inactive |
| CN1C(=O)C(=Cc2ccc(O)cc2)C(=O)N(C)C1=O | inactive | inactive |
| COc1ccc(C(=O)N/N=C(\C)C2C(=O)NC(=O)NC2=O)cc1 | inactive | inactive |
| C/C(=N\Nc1ccc([N+](=O)[O-])cc1[N+](=O)[O-])C1C(=O)NC(=O)NC1=O | inactive | inactive |
| COC(=O)N/N=C(\C)C1C(=O)NC(=O)NC1=O | inactive | inactive |
| O=C1NC(=O)C(/C=N/C2N=NN=N2)C(=O)N1 | inactive | inactive |
| C/C(=N\c1ccncc1)C1C(=O)N(C)C(=O)N(C)C1=O | inactive | inactive |
| COC(=O)N/N=C/C1C(=O)NC(=O)NC1=O | inactive | inactive |
| C/C(=N\NS(=O)(=O)c1ccc(C)cc1)C1C(=O)NC(=O)NC1=O | inactive | inactive |
| COC(=O)N/N=C/C1C(=O)N(C)C(=O)N(C)C1=O | inactive | inactive |
| CN1C(=O)C(/C=N/c2ccc(O)cc2)C(=O)N(C)C1=O | inactive | inactive |
| O=C1NC(=O)C(/C=N/n2cnnc2)C(=O)N1 | inactive | inactive |
| C/C(=N\c1ccc(O)cc1)C1C(=O)NC(=O)NC1=O | inactive | inactive |
| CN1C(=O)C(/C(=N/Nc2ccc(C(=O)O)cc2)c2ccccc2)C(=O)N(C)C1=O | inactive | inactive |
| C/C(=N\CCCCCC(=O)O)C1C(=O)NC(=O)NC1=O | inactive | inactive |

| SMILES | MIC80 [1] | MIC80 [2] |
| --- | --- | --- |
| O=C1NC(=O)C(=Cc2ccc(O)cc2)C(=O)N1 | inactive | inactive |
| O=C1NC(=O)N(c2ccccc2)C(=O)C1/C(=N/Nc1ccc([N+](=O)[O-])cc1[N+](=O)[O-])c1ccccc1 (stereo not given) | inactive | inactive |
| CN1C(=O)C(=Cc2ccc(N(C)C)cc2)C(=O)N(C)C1=O | inactive | inactive |
| N/N=C/C1C(=O)NC(=O)NC1=O | 125 µg/mL (≈ 735 µM) | 16 µg/mL (≈ 94 µM) |
| CN1C(=O)C(/C=N/c2ccccc2)C(=O)N(C)C1=O | inactive | inactive |
| C/C(=N\NC(=O)c1ccccc1)C1C(=O)NC(=O)NC1=O | inactive | inactive |
| CN1C(=O)C(/C(=N/Nc2ccc([N+](=O)[O-])cc2[N+](=O)[O-])c2ccc(O)cc2)C(=O)N(C)C1=O | inactive | inactive |
| O=C1NC(=O)C(/C=N/Nc2ccccc2)C(=O)N1 | 4 µg/mL (≈ 16.2 µM) | 2 µg/mL (≈ 8.12 µM) |
| O=C1NC(=O)C(/C=N/c2ccccn2)C(=O)N1 | inactive | inactive |
| O=C1NC(=O)C(/C=N/NS(=O)(=O)c2ccccc2)C(=O)N1 | inactive | inactive |
| C/C(=N\NC(=O)c1ccc([N+](=O)[O-])cc1)C1C(=O)NC(=O)NC1=O | inactive | 125 µg/mL (≈ 375 µM) |
| C/C(=N\c1ccncc1)C1C(=O)NC(=O)NC1=O | inactive | inactive |
| O=C1NC(=O)C(/C=N/c2ccccc2)C(=O)N1 | inactive | inactive |
| C/C(=N\NC(=O)c1ccccc1)C1C(=O)N(C)C(=O)N(C)C1=O | inactive | inactive |
| C/C(=N\c1ccccc1)C1C(=O)N(C)C(=O)N(C)C1=O | inactive | inactive |
| O=C1NC(=O)C(=Cc2ccccc2O)C(=O)N1 | inactive | 8 µg/mL (≈ 34.5 µM) |
| COc1ccc(/N=C(\C)C2C(=O)N(C)C(=O)N(C)C2=O)cc1 | inactive | inactive |
| CN1C(=O)C(/C=N/C2N=NN=N2)C(=O)N(C)C1=O | inactive | inactive |
| CN1C(=O)C(/C=N/c2ccc([N+](=O)[O-])cc2)C(=O)N(C)C1=O | inactive | inactive |
| CN/N=C/C1C(=O)NC(=O)NC1=O | inactive | inactive |

| SMILES | MIC80 [1] | MIC80 [2] |
| --- | --- | --- |
| CN1C(=O)C(=Cc2ccc(O)cc2O)C(=O)N(C)C1=O | inactive | 2 µg/mL (≈ 7.24 µM) |
| O=C1NC(=O)C(/C=N/NC(=O)c2ccccc2)C(=O)N1 | inactive | inactive |
| CN1C(=O)C(/C=N/NC(=O)c2ccccc2)C(=O)N(C)C1=O | inactive | inactive |
| C/C(=N\Nc1ccc([N+](=O)[O-])cc1)C1C(=O)NC(=O)N(c2ccccc2)C1=O (stereo not given) | 31.5 µg/mL (≈ 82.6 µM) | 16 µg/mL (≈ 42 µM) |
| C/C(=N\N)C1C(=O)N(C)C(=O)N(C)C1=O | inactive | inactive |
| CN/N=C(\C)C1C(=O)N(C)C(=O)N(C)C1=O | inactive | inactive |
| C/C(=N\NS(=O)(=O)c1ccccc1)C1C(=O)NC(=O)NC1=O | inactive | inactive |
| CN1C(=O)C(/C=N/c2ccncc2)C(=O)N(C)C1=O | inactive | inactive |
| C/C(=N\Nc1ccccc1)C1C(=O)NC(=O)NC1=O | 2 µg/mL (≈ 7.68 µM) | 2 µg/mL (≈ 7.68 µM) |
| CN1C(=O)C(/C=N/n2cnnc2)C(=O)N(C)C1=O | inactive | inactive |
| COc1ccc(/N=C(\C)C2C(=O)NC(=O)NC2=O)cc1 | inactive | inactive |
| O=C1NC(=O)C(/C=N/c2ccc([N+](=O)[O-])cc2)C(=O)N1 | inactive | inactive |
| O=C1NC(=O)C(=Cc2ccco2)C(=O)N1 | inactive | inactive |
| COc1ccc(C(=O)N/N=C(\C)C2C(=O)N(C)C(=O)N(C)C2=O)cc1 | inactive | inactive |
| C/C(=N\N)C1C(=O)NC(=O)NC1=O | inactive | inactive |
| CN1C(=O)C(/C=N/c2cccc(O)c2)C(=O)N(C)C1=O | inactive | inactive |
| O=C1NC(=O)C(/C=N/c2nnc[nH]2)C(=O)N1 | inactive | inactive |
| COC(=O)N/N=C(\c1ccc(O)cc1)C1C(=O)N(C)C(=O)N(C)C1=O | inactive | inactive |
| CN1C(=O)C(/C=N/c2ccccn2)C(=O)N(C)C1=O | inactive | inactive |
| COC(=O)N/N=C(\c1ccc([N+](=O)[O-])cc1)C1C(=O)NC(=O)NC1=O | inactive | inactive |
